High-throughput results (PubChem BioAssay)
GPR7 antagonist – GPR7 receptor antagonists, primary screen, cell-based, fluorescence, single concentration | GPR7-expressing cells, fluorescence antagonist assay | hit rate 1.1% among 290,000 | inhibition, % at 4.4 µM | AID 1861, 2009; in the data active means inhibition above about 16%, passing the limit was not always enough;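 further: cells stimulated with the agonist NPW; 0% = agonist with vehicle and 100% = vehicle without agonist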
Target sequence (P48145 whole entry, looked up): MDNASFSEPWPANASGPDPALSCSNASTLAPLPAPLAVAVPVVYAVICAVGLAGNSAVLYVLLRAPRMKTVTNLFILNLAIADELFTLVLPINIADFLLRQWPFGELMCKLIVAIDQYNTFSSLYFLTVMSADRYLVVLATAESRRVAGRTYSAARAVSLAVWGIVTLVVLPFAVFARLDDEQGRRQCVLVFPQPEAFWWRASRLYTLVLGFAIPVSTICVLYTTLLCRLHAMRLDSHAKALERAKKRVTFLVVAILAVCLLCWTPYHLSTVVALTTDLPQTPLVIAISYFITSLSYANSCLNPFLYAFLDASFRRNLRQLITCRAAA
HSF1 inh – HSF1 inhibitors in luciferase reporter cells, primary screen, cell-based, NIH3T3, luminescence | hit rate 0.77% among 300,000 | AID 2098, 2009 | activity change, negative = inhibition, % at 7.5 µM (by protocol) | NIH3T3-HGL HSE-luciferase, MG132-induced, luminescence 8 h; hits give low values;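 active means more than half of replicate wells show activity change below -50%, luminescence cut by over half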;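 further: luciferase reports HSF-1 transcriptional activity via heat shock element; 0% = median of DMSO wells and -100% = zero luminescence signal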
T cruzi repl – inhibitors of intracellular T. cruzi growth, primary screen, luminescence, NIH3T3 host cells; inhibition, % (concentration not given with the values); hit rate 1.4% among 300,000; T. cruzi beta-gal in NIH3T3, 90 h;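 active means mean inhibition across valid replicates above about 55%, limit read from the data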;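 further: signal also drops with host cell toxicity which is not excluded here; 0% = plate median of DMSO wells and 100% = zero luminescence signal; higher percent means less beta-gal luminescence so fewer parasites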
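System – NIH/3T3 host cells with β-galactosidase reporter T. cruzi · Doses – single 50 nL compound addition per well in DMSO · Reagent – 5000 T. cruzi trypomastigotes/well · Medium – Low-serum DMEM with 2% FBS · Timing – ≥90 h infection period, 3 h prior cell attachment · Evaluation – parasite load inhibition, % · Technique – GalScreen luminescence, 60 min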
Jurkat NFkB inh – inhibitors of induced NF-kB luciferase reporter, primary screen, TCR NF-kB activation inhibitor project, cell-based, luminescence, uHTS. Jurkat, PMA/ionomycin-induced NF-kB luciferase reporter. inhibition, % at 4 µM. hit rate 0.53% among 330,000. AID 435003, 2010; in the data active means inhibition above about 50%
HSF1 activator – HSF-1 activators, primary screen, NIH3T3-HGL cells, MG132 stress, luminescence, single point; NIH3T3-HGL HSF-1 luciferase reporter, 8 h; 100% = twice DMSO control signal; activation, % at 9 µM; hit rate 1.7% among 300,000;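 active means mean replicate activation of at least 50% with a set share of replicates each reaching 50%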;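 further: 0% = median of the neutral control wells and 100% = twice that signal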
697 NFkB inh – inhibitors of PMA/ionomycin-induced NF-kB reporter, 697 cells, primary screen, B-cell NF-kB inhibitor project, cell-based, luminescence, uHTS | 697 B-cell NF-kB luciferase reporter, 16 h | inhibition, % at 4 µM | hit rate 0.33% among 330,000 | AID 435022, 2010; in the data active means inhibition above about 35%
Active calls of the source: *; · = no result given. This is a sample that favours compounds with a hit; in the whole collection about 4.8% have one here.

SMILES	GPR7 antagonist	HSF1 inh	T cruzi repl	Jurkat NFkB inh	HSF1 activator	697 NFkB inh
C=C(C)Cn1c(C2CC(=O)N(Cc3ccccc3)C2)nc2ccccc21 (stereo not given)	·	-7	10	-3	4	-12
O=C(CCCNC(=O)c1ccc(Cl)cc1)Nc1ncccc1O	-15	-6	4	22	-10	19
Cn1c(=O)[nH]c(=O)c2c1nc(NCc1ccccc1)n2Cc1ccc(F)cc1	-10	-2	10	-10	-5	7
COc1cc2c(cc1OC)C(C(=O)NC1CC1)C1c3ccccc3CCN1C2=O (stereo not given)	-14	-61*	-12	-13	-68	-16
O=C(NC1CCCCC1)c1ccc2c(c1)S(=O)(=O)c1ccccc1C2=O	·	3	10	-28	-12	5
Cc1cc2ccccc2n1CCNC(=O)c1ccc(Br)o1	-14	-3	0	-12	2	4
CCCCNC(=S)Nc1ccc(OC)nc1	0	23	-15	-13	65*	-2
O=C(CSc1nccn1Cc1ccco1)Nc1cccc(F)c1	-2	-74*	-8	7	-79	-5
Cc1ccc(-n2cnc3sc(C)c(C)c3c2=O)cc1	-5	23	-6	-50	59*	-56
O=c1c(Cl)c(O)c2cccc3c4ccccc4n1c23	-8	84	-2	10	79*	6
NC(=O)c1c(NC(=O)c2ccco2)sc2c1CCC2	-9	25	-12	-89	40	-88
O=C(OCn1ncc(Cl)c(Cl)c1=O)c1ccccc1Cl	2	-95*	58*	·	-95	·
CC(=O)c1sc2c(c1N)c(=O)[nH]c(=O)n2-c1ccccc1	-12	1	-13	-28	-8	-31
CCOc1ccc(CN2CCN(Cc3cnc(-c4ccccc4)s3)CC2CCO)cc1 (stereo not given)	-6	-7	56*	1	-6	-19
CCN(CC)c1ccc(C(=O)NNC(=O)c2cccn2C)cc1	·	18	-17	-30	55*	-45
Cc1ccc(N2C(=O)c3ccccc3NC2C(C)Cc2ccc3c(c2)OCO3)cc1 (stereo not given)	2	8	55*	-14	37	6
CCNC(=S)N/N=C/c1ccc(-c2ccccc2)o1	-8	49	0	10	81*	-26
CCN1CCN(c2ccc(S(=O)(=O)N3CCCCC3)cc2NC(=O)c2cccc(C)c2[N+](=O)[O-])CC1	·	3	41	-20	18	-28
O=C(Nc1ccc2c(c1)OCCO2)c1cc2ccccc2o1	-9	15	16	-125	61*	-78
CCC1C(=NO)C(CC)C(c2ccccc2)NC1c1ccccc1 (stereo not given)	-27	12	48	17	59*	13
Cc1cccc(NC(=O)c2nc[nH]c2C(=O)NCCCCCNC(=O)OC(C)(C)C)c1	·	·	·	-2	·	-6
COCCCNC(=O)C[C@H]1C[C@H](C(=O)N2CCOCC2)[C@@]2(C)c3[nH]c4cc(CCC(=O)N(C)C)ccc4c3CCN2C1=O	·	·	·	·	·	10
Clc1ccc2c(N/N=C/c3ccc(Br)cc3)ccnc2c1	-4	7	47	·	13	·
CCCCNC(=O)CC(C(=O)N1CCc2ccccc21)n1ccnc1 (stereo not given)	-4	-10	-7	2	-5	19
CCn1c(SCc2ccc(OC)c(F)c2)nc2ccccc2c1=O	-4	3	20	-7	18	7
SMILES	GPR7 antagonist	HSF1 inh	T cruzi repl	Jurkat NFkB inh	HSF1 activator	697 NFkB inh
Cc1ccc2oc(-c3ccc(C)c(NC(=O)Cc4cccs4)c3)nc2c1	-9	10	10	-61	24	-46
CN(CC(=O)Nc1ccc(S(=O)(=O)N2CCCC2)cc1)Cc1ccc(Cl)cc1	2	0	57*	-1	-2	-3
COc1ccc(-n2ncc3c(N4CCN(c5cccc(C)c5C)CC4)ncnc32)cc1	-1	-1	13	10	3	-2
CC(C)Nc1nc(NC(C)C)nc(N(C#N)CCOc2ccc(Cl)cc2Cl)n1	-12	-6	73*	-4	-7	-2
Cc1ccnc(N2CCN(C(=O)CSc3nc4ccccc4nc3N3CCC(C)CC3)CC2)c1	-15	12	16	-5	25	-17
Cc1cc(NC(=O)Cn2cnc3sc(C)c(-c4ccccc4)c3c2=O)no1	2	120	16	·	185*	·
Cc1sc2nc(C)n(/N=C/c3ccc(O)cc3O)c(=O)c2c1C	1	23	-2	19	63*	18
Cc1ccc(OCC(=O)Nc2cc(S(=O)(=O)N3CCCCC3)ccc2N2CCN(C)CC2)c(C)c1	·	7	60*	15	21	-20
COc1ccc(C2C3=C(CCCC3=O)N(CC(=O)O)C3=C2C(=O)CCC3)cc1Cl	0	30	-3	-2	77*	-9
Clc1ccc(-c2ccc(CNCC3CCCO3)o2)cc1 (stereo not given)	-10	62	12	-28	79*	-4
CCN(CC)S(=O)(=O)c1ccc(Cl)c(NC(=O)c2cc(Cl)cc(Cl)c2)c1	-1	-19	-13	0	-26	20
CCOc1ccc(C2Nc3ccc4ccccc4c3-c3c2c(=O)oc2ccccc32)cc1 (stereo not given)	7	-17	66*	27	-24	13
COc1cccc(NC(=O)c2csc3c2CCCC3)c1	-8	24	-9	-67	27	-44
Cc1ccc(C)c(S(=O)(=O)N2CCN(C(=O)CN3C(=O)C4CC=CCC4C3=O)CC2)c1 (stereo not given)	·	·	·	-11	·	7
COc1cc(/C=N/NC(=O)c2cccc([N+](=O)[O-])c2)ccc1OCc1ccccc1	-4	11	3	-59	23	-5
CCCN(CC(=O)Nc1cccc(S(N)(=O)=O)c1)CC(=O)Nc1ccc(F)c(F)c1F	14	-5	0	3	-12	17
C=CCc1cc(Cl)ccc1OCCn1ccnc1	-14	4	22	7	15	1
Cc1cccc2cc(CN(Cc3ccccc3)C(=O)N3CCOCC3)c3nnnn3c12	-10	·	·	·	·	·
Cc1ccc(CC(=O)Nc2ncc([N+](=O)[O-])s2)cc1	5	13	69*	-28	41	-39
COc1ccc2c(c1)C=C(CN1CCC(CO)(CCc3ccccc3)CC1)CO2	-6	-1	45	-11	0	19
